In ChEMBL document CHEMBL3102784, “Salicylanilide diethyl phosphates: synthesis, antimicrobial activity and cytotoxicity” (Bioorg Med Chem, 2014):
pIC50: −log10 of the molar value. ≈ marks a conversion by molar mass, not a printed value. Calls of active or inactive are those of the source. The calls are words filed in the database; no cut-off is given here.

What was measured:
[1] = system: Staphylococcus aureus; experiment: Antibacterial activity against methicillin-resistant Staphylococcus aureus H 5996/08 after 24 hrs by broth microdilution method; type: functional; conditions: H 5996/08, 24 h
Summary of the method: (§1)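 Broth microdilution in Mueller–Hinton broth, compounds dissolved in DMSO, tested over a dilution series from 500 downward. MIC taken as ≥95% growth reduction (IC95) versus drug-free control. Benzylpenicillin comparator. Readings at 24 and 48 h.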

[2] = system: Trichophyton mentagrophytes; experiment: Antifungal activity against Trichophyton mentagrophytes 445 after 72 hrs by broth microdilution method; type: functional; conditions: Trichophyton mentagrophytes, 445, 72 h
Summary of the method: (§2)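 Filamentous dermatophyte tested by broth microdilution in RPMI 1640 with glutamine, fluconazole as reference. Value expressed as IC50 relative to growth control. Read at 72 and 120 h.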

[3] = system: Enterococcus sp.; experiment: Antibacterial activity against Enterococcus sp. J 14365/08 at 500 micromol/L after 24 to 48 hrs by broth microdilution method; type: functional, organism-based; summary of the method: as §1
[4] = system: Nakaseomyces glabratus; experiment: Antifungal activity against Candida glabrata 20/I at 500 micromol/L after 24 to 48 hrs by broth microdilution method; type: functional, organism-based
Summary of the method: (§3)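 Broth microdilution in RPMI 1640 with glutamine, fluconazole as reference. For yeasts, MIC is ≥80% growth reduction (IC80) versus control. For filamentous fungi, the value is expressed as IC50. Readings at 24 and 48 h.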

[5] = system: Candida tropicalis; experiment: Antifungal activity against Candida tropicalis 156 at 500 micromol/L after 24 to 48 hrs by broth microdilution method; type: functional, organism-based; summary of the method: as §3
[6] = system: Mycobacterium kansasii; experiment: Antimycobacterial activity against Mycobacterium kansasii My 235/80 after 14 days; type: functional; conditions: My 235/80, 336 h
Summary of the method: (§4)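 Micromethod MIC in Šula's semisynthetic medium at 37 °C. Compounds added in DMSO at 1000 down to 0.032 µmol/L. Isoniazid standard in sterile water at 0.5–250 µmol/L. Inocula: H37Rv 10^3, M. avium 10^5, M. kansasii 10^4. Read at 14 and 21 d, plus 7 d for M. kansasii.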

[7] = system: Candida albicans; experiment: Antifungal activity against Candida albicans ATCC 44859 after 48 hrs by broth microdilution method; type: functional; conditions: ATCC 44859, 48 h; summary of the method: as §3
[8] = system: Pseudomonas aeruginosa; experiment: Antibacterial activity against Pseudomonas aeruginosa CCM 1961 at 500 micromol/L after 24 to 48 hrs by broth microdilution method; type: functional, organism-based; summary of the method: as §1
[9] = system: Mycobacterium avium; experiment: Antimycobacterial activity against isoniazid, rifampicin, ethambutol and ofloxacin-resistant Mycobacterium avium My 330/88 after 14 days; type: functional; conditions: My 330/88, 336 h; summary of the method: as §4
[10] = system: Staphylococcus aureus; experiment: Antibacterial activity against Staphylococcus aureus CCM 4516/08 after 48 hrs by broth microdilution method; type: functional; conditions: CCM 4516/08, 48 h; summary of the method: as §1
[11] = system: Pichia kudriavzevii; experiment: Antifungal activity against Candida krusei E28 after 48 hrs by broth microdilution method; type: functional; conditions: E28, 48 h; summary of the method: as §3
[12] = system: Staphylococcus epidermidis; experiment: Antibacterial activity against Staphylococcus epidermidis H 6966/08 after 48 hrs by broth microdilution method; type: functional; conditions: H 6966/08, 48 h; summary of the method: as §1
[13] = system: Mycobacterium tuberculosis; experiment: Antimycobacterial activity against Mycobacterium tuberculosis H37Rv My 331/88 after 14 days; type: functional; conditions: H37Rv My 331/88, 336 h; summary of the method: as §4
[14] = system: Escherichia coli; experiment: Antibacterial activity against Escherichia coli CCM 4517 at 500 micromol/L after 24 to 48 hrs by broth microdilution method; type: functional, organism-based; summary of the method: as §1
[15] = system: Trichophyton mentagrophytes; experiment: Antifungal activity against Trichophyton mentagrophytes 445 after 120 hrs by broth microdilution method; type: functional; conditions: Trichophyton mentagrophytes, 445, 120 h; summary of the method: as §2
[16] = system: Staphylococcus aureus; experiment: Antibacterial activity against Staphylococcus aureus CCM 4516/08 after 24 hrs by broth microdilution method; type: functional; conditions: CCM 4516/08, 24 h; summary of the method: as §1
[17] = system: Candida albicans; experiment: Antifungal activity against Candida albicans ATCC 44859 after 24 hrs by broth microdilution method; type: functional; conditions: ATCC 44859, 24 h; summary of the method: as §3
[18] = system: Staphylococcus epidermidis; experiment: Antibacterial activity against Staphylococcus epidermidis H 6966/08 after 24 hrs by broth microdilution method; type: functional; conditions: H 6966/08, 24 h; summary of the method: as §1
[19] = system: HepG2; experiment: Cytotoxicity against human HepG2 cells after 24 hrs by CellTiter assay; type: cell-based; conditions: HepG2, 24 h
Summary of the method: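 HepG2 cells (passage 27–33) in MEM with 10% FBS, L-glutamine and NEAA, seeded at 1×10^4 per well. Treated next day with compounds at 0.1–100 µM (or 0.1–25 µmol/L), triplicates, <1% DMSO, for 24 h at 37 °C, 5% CO2. MTS reagent added for 2 h, absorbance read at 490 nm. IC50 taken against untreated (100%) and 10% DMSO (0%) controls.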

[20] = system: Mycobacterium kansasii; experiment: Antimycobacterial activity against Mycobacterium kansasii 6509/96 after 14 days; type: functional; conditions: 6509/96, 336 h; summary of the method: as §4
[21] = system: Klebsiella pneumoniae; experiment: Antibacterial activity against ESBL-positive Klebsiella pneumoniae J 14368/08 at 500 micromol/L after 24 to 48 hrs by broth microdilution method; type: functional, organism-based; summary of the method: as §1
[22] = system: Trichosporon asahii; experiment: Antifungal activity against Trichosporon asahii 1188 after 48 hrs by broth microdilution method; type: functional; conditions: Trichosporon asahii, 1188, 48 h; summary of the method: as §3
[23] = system: Mycobacterium kansasii; experiment: Antimycobacterial activity against Mycobacterium kansasii My 235/80 after 21 days; type: functional; conditions: My 235/80, 504 h; summary of the method: as §4
[24] = system: Mycobacterium tuberculosis; experiment: Antimycobacterial activity against Mycobacterium tuberculosis H37Rv My 331/88 after 21 days; type: functional; conditions: H37Rv My 331/88, 504 h; summary of the method: as §4
[25] = system: Staphylococcus aureus; experiment: Antibacterial activity against methicillin-resistant Staphylococcus aureus H 5996/08 after 48 hrs by broth microdilution method; type: functional; conditions: H 5996/08, 48 h; summary of the method: as §1
[26] = system: Aspergillus fumigatus; experiment: Antifungal activity against Aspergillus fumigatus 231 after 48 hrs by broth microdilution method; type: functional; conditions: Aspergillus fumigatus, 231, 48 h; summary of the method: as §3
[27] = system: Klebsiella pneumoniae; experiment: Antibacterial activity against Klebsiella pneumoniae D 11750/08 at 500 micromol/L after 24 to 48 hrs by broth microdilution method; type: functional, organism-based; summary of the method: as §1
[28] = system: Lichtheimia corymbifera; experiment: Antifungal activity against Absidia corymbifera 272 after 48 hrs by broth microdilution method; type: functional; conditions: Lichtheimia corymbifera, 272, 48 h; summary of the method: as §3
[29] = system: Trichosporon asahii; experiment: Antifungal activity against Trichosporon asahii 1188 after 24 hrs by broth microdilution method; type: functional; conditions: Trichosporon asahii, 1188, 24 h; summary of the method: as §3
[30] = system: Aspergillus fumigatus; experiment: Antifungal activity against Aspergillus fumigatus 231 after 24 hrs by broth microdilution method; type: functional; conditions: Aspergillus fumigatus, 231, 24 h; summary of the method: as §3
[31] = system: Mycobacterium kansasii; experiment: Antimycobacterial activity against Mycobacterium kansasii 6509/96 after 21 days; type: functional; conditions: 6509/96, 504 h; summary of the method: as §4
[32] = system: Mycobacterium avium; experiment: Antimycobacterial activity against isoniazid, rifampicin, ethambutol and ofloxacin-resistant Mycobacterium avium My 330/88 after 21 days; type: functional; conditions: My 330/88, 504 h; summary of the method: as §4
[33] = system: Pichia kudriavzevii; experiment: Antifungal activity against Candida krusei E28 after 24 hrs by broth microdilution method; type: functional; conditions: E28, 24 h; summary of the method: as §3
[34] = system: Mycobacterium kansasii; experiment: Antimycobacterial activity against Mycobacterium kansasii My 235/80 after 7 days; type: functional; conditions: My 235/80, 168 h; summary of the method: as §4
[35] = system: Mycobacterium kansasii; experiment: Antimycobacterial activity against Mycobacterium kansasii 6509/96 after 7 days; type: functional; conditions: 6509/96, 168 h; summary of the method: as §4
[36] = system: Lichtheimia corymbifera; experiment: Antifungal activity against Absidia corymbifera 272 after 24 hrs by broth microdilution method; type: functional; conditions: Lichtheimia corymbifera, 272, 24 h; summary of the method: as §3

Row | SMILES | MIC95 [1] [µM] | MIC50 [2] [µM] | Activity [3] | Activity [4] | Activity [5] | MIC [6] [µM] | MIC80 [7] [µM] | Activity [8] | MIC [9] [µM] | MIC95 [10] [µM] | MIC80 [11] [µM] | MIC95 [12] [µM] | MIC [13] [µM] | Activity [14] | MIC50 [15] [µM] | MIC95 [16] [µM] | MIC80 [17] [µM] | MIC95 [18] [µM] | pIC50 [19] | MIC [20] [µM] | also measured
1 | CCOP(=O)(OCC)Oc1ccc(Br)cc1C(=O)Nc1cccc(C(F)(F)F)c1 | 15.6 (≈ 7.75 µg/mL) | 62.5 (≈ 31 µg/mL) | inactive | inactive | inactive | 4 (≈ 1.98 µg/mL) | > 500 | inactive | 16 (≈ 7.94 µg/mL) | 7.81 (≈ 3.88 µg/mL) | > 500 | 7.81 (≈ 3.88 µg/mL) | 2 (≈ 0.992 µg/mL) | inactive | 62.5 (≈ 31 µg/mL) | 7.81 (≈ 3.88 µg/mL) | > 500 | 7.81 (≈ 3.88 µg/mL) | 5.74 | 8 (≈ 3.97 µg/mL) | Activity [21]: inactive; MIC80 [22]: > 500 µM; MIC [23]: 8 µM (≈ 3.97 µg/mL); MIC [24]: 2 µM (≈ 0.992 µg/mL); MIC95 [25]: 15.6 µM (≈ 7.75 µg/mL); MIC50 [26]: > 500 µM; Activity [27]: inactive; MIC50 [28]: > 500 µM; MIC80 [29]: > 500 µM; MIC50 [30]: > 500 µM; MIC [31]: 8 µM (≈ 3.97 µg/mL); MIC [32]: 16 µM (≈ 7.94 µg/mL); MIC80 [33]: > 500 µM; MIC [34]: 4 µM (≈ 1.98 µg/mL); MIC [35]: 4 µM (≈ 1.98 µg/mL); MIC50 [36]: > 500 µM
2 | CCOP(=O)(OCC)Oc1cc(Cl)ccc1C(=O)Nc1cccc(Cl)c1 | 500 (≈ 209 µg/mL) | > 500 | inactive | inactive | inactive | 8 (≈ 3.35 µg/mL) | > 500 | inactive | 16 (≈ 6.69 µg/mL) | 500 (≈ 209 µg/mL) | > 500 | 500 (≈ 209 µg/mL) | 4 (≈ 1.67 µg/mL) | inactive | > 500 | 500 (≈ 209 µg/mL) | > 500 | 250 (≈ 105 µg/mL) | 5.02 | 8 (≈ 3.35 µg/mL) | Activity [21]: inactive; MIC80 [22]: > 500 µM; MIC [23]: 8 µM (≈ 3.35 µg/mL); MIC [24]: 8 µM (≈ 3.35 µg/mL); MIC95 [25]: 500 µM (≈ 209 µg/mL); MIC50 [26]: > 500 µM; Activity [27]: inactive; MIC50 [28]: > 500 µM; MIC80 [29]: > 500 µM; MIC50 [30]: > 500 µM; MIC [31]: 8 µM (≈ 3.35 µg/mL); MIC [32]: 16 µM (≈ 6.69 µg/mL); MIC80 [33]: > 500 µM; MIC [34]: 4 µM (≈ 1.67 µg/mL); MIC [35]: 8 µM (≈ 3.35 µg/mL); MIC50 [36]: > 500 µM
